Compound activity deposited in PubChem by several laboratories.
The list is not random: actives were taken first. Their share in the collection is about 5.3%.
NALP3 yeast inh – NALP3 inflammasome inhibitors in reconstituted yeast, primary screen, luminescence, uHTS; actives 0.39% (n = 330,000); inhibition, % at 10 µM; AID 2825, 2010; Yeast reconstituted NLRP3/ASC/caspase-1, beta-gal luminescence, 24 h;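 active means inhibition of 50% or more; inactive means inhibition below 50%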
Beta apoptosis – inhibitors of cytokine-induced beta cell apoptosis, primary screen, luminescence | protection from apoptosis, % (no concentration beside the values) | INS-1E cytokine-induced death, ATP luminescence, 48 h; percent of positive-control rescue, neutral wells zero | actives 0.8% (n = 300,000);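 active means Every replicate reaches about 75%, or at least half do and their mean reaches it too, limit read from the data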;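 further: higher means more ATP so stronger rescue from cytokine killing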
T cruzi repl – inhibitors of intracellular T. cruzi growth, primary screen, luminescence, NIH3T3 host cells | actives 1.4% (n = 300,000) | T. cruzi beta-gal in NIH3T3, 90 h | inhibition, % (test concentration not listed);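 active means mean inhibition across valid replicates above about 55%, limit read from the data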;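 further: signal also drops with host cell toxicity which is not excluded here; higher percent means less beta-gal luminescence so fewer parasites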
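Test system: β-gal T. cruzi (Tulahuen C4) inside NIH/3T3 cells / Quantity: 5,000 cells/well / Measured by: luminescence from GalScreen with 0.05% NP40, read after 60 min / Medium: DMEM plus 2% FBS / Measure: parasite load inhibition, % / Reagent: Tulahuen C4 trypomastigotes, 5000/well / Schedule: co-culture of at least 90 h after 3 h attachment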
CSC inhib – cancer stem cell viability inhibitors, primary screen, luminescence. cancer stem cell-like cells viability. inhibition, % at 7.5 µM. actives 1.1% (n = 300,000); in the data active means inhibition above about 75%; tested in HMLE shEcad cells
Calb FLC – C. albicans growth inhibition with fluconazole, primary screen, CaCi-2 strain, Alamar Blue fluorescence; C. albicans CaCi-2 + fluconazole, 48 h; growth inhibition, % (test concentration not listed); actives 0.57% (n = 300,000); AID 1979, 2009;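 active means growth inhibition above about 58% in most replicates, limit read from the data, passing the limit was not always enough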;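 further: all wells also contain fluconazole at 8 µg/ml as a sub-toxic cotreatment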
Mdm2-MdmX inh – inhibitors of human Mdm2-MdmX association, primary screen, cell-based, luminescence, split luciferase, SaOS-2, uHTS. Protein Mdm4 (Homo sapiens) + E3 ubiquitin-protein ligase Mdm2 (Homo sapiens), …. SaOS-2 split-luciferase Mdm2/MdmX complementation. inhibition, % at 8 µM. actives 3% (n = 330,000). AID 485346, 2010;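 active means inhibition of at least 50% at 8 µM in the primary screen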
Target sequence (O15151 whole entry, looked up): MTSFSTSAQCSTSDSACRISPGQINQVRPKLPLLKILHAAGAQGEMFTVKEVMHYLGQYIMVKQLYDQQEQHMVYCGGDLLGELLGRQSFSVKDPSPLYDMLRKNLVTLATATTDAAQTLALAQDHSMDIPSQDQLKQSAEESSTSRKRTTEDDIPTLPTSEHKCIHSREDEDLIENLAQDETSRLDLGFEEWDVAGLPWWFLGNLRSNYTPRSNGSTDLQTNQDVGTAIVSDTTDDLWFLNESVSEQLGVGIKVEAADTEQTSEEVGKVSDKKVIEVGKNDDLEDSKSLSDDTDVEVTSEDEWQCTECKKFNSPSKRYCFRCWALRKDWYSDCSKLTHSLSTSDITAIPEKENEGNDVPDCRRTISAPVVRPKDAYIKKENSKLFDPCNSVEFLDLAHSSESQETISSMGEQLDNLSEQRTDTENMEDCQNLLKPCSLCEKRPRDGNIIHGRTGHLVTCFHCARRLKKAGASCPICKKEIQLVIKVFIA
Target sequence (Q00987 whole entry, looked up): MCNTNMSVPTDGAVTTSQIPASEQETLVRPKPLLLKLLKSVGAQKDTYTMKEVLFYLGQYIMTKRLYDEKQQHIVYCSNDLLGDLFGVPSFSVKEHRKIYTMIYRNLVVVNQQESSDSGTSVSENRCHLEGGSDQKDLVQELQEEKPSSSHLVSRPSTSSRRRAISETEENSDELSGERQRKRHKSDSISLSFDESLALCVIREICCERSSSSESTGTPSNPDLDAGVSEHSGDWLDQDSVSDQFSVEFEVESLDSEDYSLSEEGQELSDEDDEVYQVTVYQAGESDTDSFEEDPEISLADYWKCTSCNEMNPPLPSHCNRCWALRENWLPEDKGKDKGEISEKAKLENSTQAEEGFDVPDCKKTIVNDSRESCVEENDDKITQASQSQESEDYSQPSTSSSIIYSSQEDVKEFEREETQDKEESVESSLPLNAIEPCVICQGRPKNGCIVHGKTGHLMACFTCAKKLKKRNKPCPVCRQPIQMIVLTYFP
Mdm2-MdmX conf – Mdm2-MdmX complex disruptors, retested hits, confirmation, luminescence, single concentration | shares compounds with Mdm2-MdmX inh | Mdm2-MdmX binding, luminescent assay | inhibition, % at 8 µM | actives 55% (n = 10,000) | AID 489028, 2010; in the data active means inhibition above about 40%
Full FLuc ctr – full-length luciferase signal inhibition, confirmation, counter-screen for Mdm2/MdmX interaction inhibitor project, cell-based, single concentration, SaOS-2 | shares compounds with Mdm2-MdmX inh | SaOS-2 full-length luciferase counterscreen, luminescence | inhibition, % at 8 µM | actives 77% (n = 6,200);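 active means mean inhibition at 8 µM reaching about 37%, which flags the compound as non-specific, limit read from the data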;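 further: p53-null SaOS-2 cells with luciferase driven by a doxycycline-inducible promoter; compound on cells about two nights before reading with doxycycline added after day one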
Numbers stand for hits; n = inactive; u = inconclusive; x = no result given.

SMILES | NALP3 yeast inh | Beta apoptosis | T cruzi repl | CSC inhib | Calb FLC | Mdm2-MdmX inh | Mdm2-MdmX conf | Full FLuc ctr
COc1cc(/C=C(\C#N)c2ccccn2)ccc1OCC(=O)Nc1c(Cl)cccc1Cl | x | n | x | n | x | x | x | x
Nc1c(-c2ccccc2)c(CSc2nc3ccccc3[nH]2)nn1-c1cccc(Cl)c1 | n | n | 65.9 | n | n | 61.3 | n | x
CC(C)(C)c1[nH]nc2c1C(c1ccncc1)C(C#N)=C(N)O2 (centres undefined) | n | n | n | x | n | n | x | x
COc1cccc(-n2c(SCC(=O)N3CCc4ccccc43)nnc2-c2c[nH]c3ccccc23)c1 | n | n | n | n | n | 74.9 | 48.9 | 82.7
CC[C@]12c3[nH]c4ccc(OC)cc4c3CCN1C(=O)C(CC(=O)NC/C=C(\C)CCC=C(C)C)C[C@@H]2C(=O)N1CCN(C(=O)c2ccco2)CC1 (some centres undefined) | x | x | x | x | x | n | x | x
CC(C)N1C(=O)/C(=C/c2nc3ccccc3c(=O)n2-c2ccccc2)c2ccccc21 | n | n | 77 | n | n | 78 | 54 | 37
CCOc1ccc(S(=O)(=O)N2CCOCC2)cc1NC(=O)CSCc1ccc(C)cc1 | n | n | x | n | x | 52 | 56 | 54
COc1ccc(-c2nnc(SCc3nc4ccccc4c(=O)[nH]3)o2)cc1 | n | n | n | n | n | 73 | 58 | 105
CCC(=NCCc1c(C)[nH]c2ccccc12)C1=C(O)CC(c2ccccc2)CC1=O (centres undefined) | n | n | n | n | n | 71 | 52 | 50
COc1ccccc1N(CC(=O)N/N=C/c1c(O)ccc2ccccc12)S(C)(=O)=O | n | 87.0 | n | n | n | 77.0 | 77.2 | n
Cc1ccc2c(c1)c(N=NC(N)=S)c(O)n2Cc1ccccc1 | n | n | n | n | n | n | x | x
CCOc1ccc(-c2nnc(NC(=O)c3ccc(OCC(C)C)c(OC)c3)o2)cc1 | n | n | n | 103 | u | 57 | 57 | n
COc1nc(OC)nc(N2CCC(C(=O)Nc3cccc4c3CCCC4)CC2)n1 | n | n | n | n | n | n | x | x
Cc1ccc2nc(-c3cc(-c4ccccc4)no3)cn2c1 | n | n | x | n | n | 69.5 | n | x
Cc1nn2c(NCc3ccccn3)c3c(nc2c1-c1ccccc1)CCC3 | n | n | n | n | n | 53 | n | n
O=C(CCCCC(=O)NCCc1ccccc1)NCCc1ccccc1 | n | n | n | n | n | n | x | x
Cc1cccc(OCC(=O)Nc2ccccc2N2CCN(C(=O)C(C)C)CC2)c1C | n | n | n | n | n | 100.3 | n | x
COCCN(C(=O)COC(=O)/C=C/c1ccc2ccccc2n1)c1c(N)n(Cc2ccccc2)c(=O)[nH]c1=O | n | n | n | n | n | 54 | n | x
CSc1ccccc1OCc1cc(C(=O)NC2CCOC2)no1 (centres undefined) | n | n | n | n | n | n | x | x
COc1ccc(N=CC2=C(Nc3ccc(OC)cc3)c3c(C)nn(-c4ccccn4)c3CC2)cc1 | n | 109.7 | x | x | x | 90.3 | 71.7 | n
CN(C)c1ccc(/C=C/c2c([N+](=O)[O-])c(=O)n(C)c(=O)n2C)cc1 | n | x | n | x | n | n | x | x
Nc1[nH]n2c(=O)cc(-c3ccccc3)nc2c1N=Nc1ccccc1 | n | n | n | 91.7 | n | 57.5 | 46.9 | 42.9
COC1(OC)C(/C=C/c2ccc(C)cc2)C(C#N)(C#N)C1(OC)OC (centres undefined) | n | n | n | n | n | 85 | 43 | n
CCCN1CCN(C(=S)Nc2ccc3nc(N4CCN(CC)CC4)cc(C)c3c2)CC1 | n | n | n | n | n | 50 | 43 | 46
CCOC(=O)c1sc(NC(=O)CSc2ncn[nH]2)c(C#N)c1C | n | n | n | n | n | n | x | x
SMILES | NALP3 yeast inh | Beta apoptosis | T cruzi repl | CSC inhib | Calb FLC | Mdm2-MdmX inh | Mdm2-MdmX conf | Full FLuc ctr
COc1ccc(OC)c(NC(=O)c2nc(S(=O)(=O)Cc3ccccc3)ncc2Cl)c1 | n | 80.4 | n | 105.9 | n | 100.2 | 93.1 | 51.5
CCN1CCN(c2cc(C)c3cc(NC(=S)N4CCN(c5ccccc5)CC4)ccc3n2)CC1 | n | n | 58 | n | n | 100 | 44 | 52
CC#CC[N+](C)(C)CC(=O)c1ccccc1 | n | n | n | n | n | n | x | x
CC(C)(C)NC(=O)Nc1ccc(F)c(Cl)c1 | n | n | n | n | n | n | x | x
COc1ccc2c(c1)C(C)=CC(C)(C)N2S(=O)(=O)c1ccc(NC(C)=O)cc1 | n | n | n | n | n | 63 | 54 | 89
CCOC(=O)c1c(C)nc2sc(C(=O)Nc3ccc(C(C)=O)cc3)c(N)c2c1-c1ccc(OC)cc1 | n | n | n | n | n | n | x | x
Cn1c(C(=O)N2CCCCCC2)cc2c(=O)n(C)c3ccccc3c21 | n | n | n | n | n | n | x | x
Cc1ccccc1OCC(=O)NCC(=O)N/N=C/c1ccc(Br)o1 | n | n | n | n | n | n | x | x
Cc1occc1C(=O)N/N=C/c1ccccn1 | n | n | n | n | n | n | x | x
COc1ccc(OC)c2sc(N(CCCN(C)C)C(=O)CCS(=O)(=O)c3ccccc3)nc12 | n | x | 59.4 | n | n | 82.0 | 77.2 | n
CCN1CCN(CCCNC(=O)c2ccc3c(Cl)c4c(nc3c2)CCCC4)CC1 | n | n | n | n | n | 73 | 46 | 43
COc1ccc2nc(SCC(=O)N3CC(=O)Nc4ccccc43)c(C#N)cc2c1 | n | n | n | n | n | 65 | 68 | 46
O=S(=O)(c1cc(Br)ccc1Br)N1CCCCCC1 | n | x | n | n | n | n | x | x
NC(=O)CC(NC(=O)c1ccccc1)c1ccc(N2CCCCCCC2)c([N+](=O)[O-])c1 (centres undefined) | n | n | n | n | n | n | x | x
CCC(=O)N(c1nnc(SCC(=O)Nc2ccc(N3CCOCC3)cc2)s1)C1CC1 | n | n | x | n | x | n | x | x
Cc1cccc(NC(=O)C(C)OC(=O)c2ccccc2NS(=O)(=O)c2cc(C)c(C)c([N+](=O)[O-])c2)c1 (centres undefined) | n | n | n | n | n | 62 | n | x
O=C(Nc1ccc(NC(=O)c2sc3ccccc3c2Cl)cc1)c1ccco1 | n | n | n | n | n | 77.1 | n | 46.4
CCCCn1c(=O)[nH]c(=O)c2c1nc(Cn1ncc(Cl)c(Cl)c1=O)n2CCC | n | n | n | n | n | 100.2 | 93.2 | 51.5
O=C(CCCc1c[nH]c2ccccc12)Nc1ncccc1O | n | n | n | n | n | n | x | x
